Results gathered from unrelated publications.
Lines come from different studies, so protocols differ.
Oprk1: Kappa-type opioid receptor (Oprk1, Mus musculus, UniProt P33534)
MC4R: Melanocortin receptor 4 (MC4R, Homo sapiens, UniProt P32245)
BCHE: Cholinesterase (BCHE, Homo sapiens, UniProt P06276)

SMILES	target	assay	test system	setting	endpoint	result
[2H]c1c([2H])c([C@]2([2H])CCCN2C(=O)C(C)(C)Oc2ccc3cn[nH]c3c2)c([2H])c([2H])c1C([2H])([2H])[2H]	Peripheral plasma membrane protein CASK (CASK, Homo sapiens, UniProt O14936)	binding, competition with immobilised ligand	–	1 µM	remaining binding	89%
CC(C)[C@@H](CN1CCc2ccccc2C1)NC(=O)c1cccc(-c2cccc(O)c2)c1	Oprk1	ligand displacement, radioligand	–	10 µM	inhibition	94.2%
CC(C)CC(=O)OC[C@H]1O[C@@](C#N)(c2ccc3c(N)ncnn23)[C@H](O)[C@@H]1O	MC4R	cell-free assay	–	20 µM	inhibition	6%
COc1cc(/C=C/C(=O)O)ccc1OCc1cn(CC(=O)Nc2ccc(Cl)cc2)nn1	BCHE	enzyme activity, inhibitor, Ellman	–	40 µM	inhibition	22.2%
CCCC[C@H](NC(C)=O)C(=O)N[C@@H](C)C(=O)N[C@@H](Cc1c[nH]cn1)C(=O)N[C@@H](Cc1ccccc1)C(=O)N[C@@H](CCCNC(=N)N)C(=O)N[C@H](Cc1c[nH]c2ccccc12)C(=O)N[C@@H](CC(=O)O)C(=O)N[C@@H](CCCNC(=N)N)C(=O)N[C@@H](Cc1ccccc1)C(=O)N[C@@H](C(=O)N1CCC[C@@H]1C(N)=O)C(C)C	MC4R	cAMP, agonist	CHO-K1	–	Emax	100%
CC(C)[C@@H](CN1CCc2ccccc2C1)NC(=O)Cc1c[nH]c2ccccc12	Oprk1	ligand displacement, radioligand	–	10 µM	inhibition	89.1%
COc1cc(/C=C/C(=O)O)ccc1OCc1cn(CC(=O)Nc2ccccc2C)nn1	BCHE	enzyme activity, inhibitor, Ellman	–	40 µM	inhibition	44.6%
CN1CCC[C@H]1c1cccnc1	Muscarinic acetylcholine receptor M5 (CHRM5, Homo sapiens, UniProt P08912)	ligand displacement	–	50 µM	inhibition	-4.76%
Cc1c(CC(=O)N[C@@H](CN2CCc3ccccc3C2)C(C)C)cccc1[N+](=O)[O-]	Oprk1	ligand displacement, radioligand	–	10 µM	inhibition	95.1%
COc1cc(/C=C/C(=O)O)ccc1OCc1cn(CC(=O)Nc2ccc(C)cc2)nn1	BCHE	enzyme activity, inhibitor, Ellman	–	40 µM	inhibition	48.5%
